Screens from PubChem.
Shown are actives, neighbours in structure and some others; about 3.1% of the full set was active somewhere.
VIM-2 inhibitor = inhibitors of Pseudomonas aeruginosa VIM-2 metallo-beta-lactamase. purified VIM-2, nitrocefin hydrolysis, epi-absorbance fluorescence. inhibition, % at 5.6 µM. 290,000 tested, 0.89% active;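 active = inhibition above the mean of all tested compounds plus 3 SD, cutoff set per screening run, cut at about 7.5% in these data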;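 also: red hydrolysis product quenches plate fluorescence so inhibitors raise well fluorescence; 0% = enzyme with DMSO and 100% = DMSO without enzyme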
HCV NS3 hel inh = HCV NS3 helicase inhibition; NS3 helicase DNA unwinding, Cy5 molecular beacon fluorescence; inhibition, % at 10.9 µM; 290,000 tested, 0.56% active; AID 1800;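 active = inhibition above the mean of all tested compounds plus 3 SD, set per campaign, cut at about 35% in these data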;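 also: 0% = DMSO wells and 100% = thioflavine S control wells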
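Assay system – hepatitis C virus NS3 helicase domain fragment enzyme · Buffer or medium – MOPS pH 6.5, MgCl2, DTT, Tween20, BSA · Reagent – Cy5/quencher beacon DNA duplex and ATP to start · Compound – single 10.9 µM dose · Timing – 1 h at 25 °C · Technique – Cy5 beacon fluorescence read at start and 1 h · Measure – % inhibition of unwinding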
SUMO HTRF inh = blocks human SUMOylation mediated by UBC9; P63279; inhibition, % at 35 µM; 290,000 tested, 0.36% active; HTRF SUMOylation assay, SAE1/SAE2 + UBC9, in vitro; in the data active = inhibition above about 50%, passing the limit was not always enough
Target sequence (P63279 whole entry, looked up): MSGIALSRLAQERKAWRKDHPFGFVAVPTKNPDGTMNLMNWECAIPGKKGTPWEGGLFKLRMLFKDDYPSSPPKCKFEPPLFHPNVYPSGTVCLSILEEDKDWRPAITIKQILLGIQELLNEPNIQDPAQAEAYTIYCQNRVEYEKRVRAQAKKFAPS
core dimer inh = HCV core protein dimerization inhibition. TR-FRET GST/Flag-core106 dimerization, 1536-well. inhibition, % at 5 µM. 300,000 tested, 0.33% active;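 active = inhibition above the mean of all tested compounds plus 3 SD, set per screening campaign, cut at about 45% in these data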
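Assay system: GST-tagged and Flag-tagged HCV core protein residues 1-106 / Times: compound-protein-antibody incubation 4 h at 22.5 °C / Signal: time-resolved FRET, ex 340 nm, em 617 and 671 nm / Evaluation: % inhibition based on acceptor/donor emission ratio / Benchmarks: wells lacking GST-core106 and wells with excess unlabelled core106 / Repeats: singlicate, one well per compound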
PHOSPHO1 inh = blocks human PHOSPHO1 phosphatase activity | Q8TCT1 | inhibition, % at 13.3 µM | 290,000 tested, 1.1% active | recombinant PHOSPHO1, absorbance phosphatase assay; in the data active = inhibition above about 60%
Target sequence (Q8TCT1 whole entry, looked up): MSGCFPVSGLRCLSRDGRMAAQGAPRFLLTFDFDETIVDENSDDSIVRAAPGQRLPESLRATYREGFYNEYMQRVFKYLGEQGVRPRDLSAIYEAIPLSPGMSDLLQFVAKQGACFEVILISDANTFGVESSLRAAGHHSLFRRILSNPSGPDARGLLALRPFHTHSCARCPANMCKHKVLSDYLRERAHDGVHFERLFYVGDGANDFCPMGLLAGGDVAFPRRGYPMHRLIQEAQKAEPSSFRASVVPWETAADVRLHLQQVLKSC
IMP-1 inh = blocks Pseudomonas aeruginosa IMP-1 metallo-beta-lactamase. purified IMP-1, nitrocefin hydrolysis, epi-absorbance fluorescence. inhibition, % at 5.6 µM. AID 1556. 290,000 tested, 0.45% active;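 active = inhibition above the mean plus 3 SD of all compounds in the same screening run, cut at about 4.5% in these data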;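 also: 0% = IMP-1 with DMSO and 100% = DMSO wells lacking enzyme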
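Assay system: purified IMP-1; Quantity: IMP-1 0.2 nM before substrate addition; Medium: HEPES buffer pH 7.1 with ZnSO4 and Brij 35; Incubation: 15 min enzyme–compound preincubation, then 25 min nitrocefin reaction, 25 °C; Signal: fluorescence quenching readout, ex 480/em 530 nm; Controls: DMSO with and without IMP-1; Repeats: singlicate testing.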
* marks the source's active call; other numbers are inactive results; · = no result shown.

SMILES	VIM-2 inhibitor	HCV NS3 hel inh	SUMO HTRF inh	core dimer inh	PHOSPHO1 inh	IMP-1 inh
COc1cccc(Nc2nc(-c3sc(NC(=O)CC(C)C)nc3C)cs2)c1	-4.2	1.8	23.7	-0.6	103.5*	5.9*
CCc1nn(CC(=O)NCCCc2ccccc2)c(=O)c2cc3cc(F)ccc3n12	-1.7	-8.8	42.7	18.1	18.1	3.9
Cc1cccn2c(=O)c3cc(C(=O)NCC4CCCO4)c(=N)n(CCN4CCOCC4)c3nc12 (stereo unspecified)	3.1	4.1	27.8	3.1	15.0	-3.4
Cc1cc(C)n(-c2ccc(Cl)c(C(=O)Nc3ccc(-c4nnc5n4CCCCC5)cc3)n2)n1	1.9	4.5	-6.9	9.8	62.5*	-0.1
O=C(O)c1cccc(N/N=C/C2=C(Cl)c3cc(Cl)ccc3SC2)c1	1.4	9.7	4.6	·	24.3	-1.3
COc1ccc(C(=O)N/N=C/c2c[nH]c3ccccc23)cc1	0.8	24.5	9.9	-18.4	44.9	-2.6
O=C(CCS(=O)(=O)c1ccccc1)Nc1ccc(Cl)cn1	-2.7	-1.7	-12.4	-3.9	15.0	-2.5
Cc1nnc(N2C(=O)C(=O)/C(=C(/O)c3ccc4c(c3)OCCO4)C2c2ccc([N+](=O)[O-])cc2)s1 (stereo unspecified)	-0.9	23.9	15.2	48.1*	59.4	-3.1
C=CCn1c(C)cc(C(=O)CSc2nnc3c(Cl)cc(Cl)cn23)c1C	-1.8	-1.2	19.7	-0.5	62.2*	-2.3
CCn1c(-c2cc(-c3ccc(OC(C)C)cc3)nc3ccccc23)n[nH]c1=S	-4.8	-0.2	30.5	2.5	97.4*	-2.9
NS(=O)(=O)c1ccc2c(c1)C1C=CCC1C(C1CC=CCC1)N2 (stereo unspecified)	0.3	14.9	19.5	65.0*	3.2	13.2*
O=C(Nc1ccccc1)c1nnsc1S(=O)c1ccc(Cl)cc1 (stereo unspecified)	0.6	-6.2	21.7	1.4	93.0*	-0.6
O=C(CCN1CCN(c2ccccc2)CC1)N/N=C/c1ccc(O)c(O)c1O	-2.6	18.2	76.4*	·	-5.2	-0.2
O=C(CC1C(=O)NCCN1Cc1ccc(-c2ccccc2)cc1)NCC1CC1 (stereo unspecified)	1.7	-9.0	7.4	-3.0	60.1*	-1.9
Cc1cccc(Cc2cnc(NC(=O)CN3C(=O)/C(=C/c4ccccc4)SC3=S)s2)c1	-2.7	11.9	-2.2	62.3*	29.3	-1.5
S=c1[nH]c2ccccc2n2cccc12	8.7*	-2.1	11.2	55.4*	-130.5	-3.0
Cc1ccsc1C1C=C(c2cccc(Br)c2)Nc2ncnn21 (stereo unspecified)	-2.6	5.5	11.4	-20.5	61.5*	-5.3
CC(C)Cc1nnc(NC(=O)c2ccc3c(=O)n4c(nc3c2)CCC4)s1	0.8	8.0	1.5	12.9	38.3	-0.9
CCOc1cc(/C=N/NC(=O)COc2ccc(C)cc2)ccc1OC(=O)c1cccs1	1.8	-17.4	10.8	7.7	60.5*	-2.0
COc1ccccc1-n1c(CNC(=O)c2cccc([N+](=O)[O-])c2C)n[nH]c1=S	-0.9	-4.3	-21.4	-4.8	-2.7	-2.3
CCS(=O)(=O)c1ccc2oc(Nc3cccc(OC)c3)nc2c1	-3.1	-3.3	11.1	-2.5	7.3	-1.2
CCN1CCCC1CNc1ncnc2c1[nH]c1ccc(Cl)cc12 (stereo unspecified)	12.2*	-31.4	21.5	-1.6	31.3	2.4
CCOCCCNCc1ccc(OCC(=O)N2CCOCC2)c(OC)c1	2.2	-1.5	16.6	10.8	60.0*	0.4
O=C(NCCc1ccccc1F)c1cccc2cccnc12	-0.6	-38.7	2.4	-13.0	35.0	-5.4
CNC(=O)c1ccccc1NC(=O)C1CC(=O)N(C(C)C)C1 (stereo unspecified)	-0.8	-0.9	-0.7	8.0	40.8	-2.6
SMILES	VIM-2 inhibitor	HCV NS3 hel inh	SUMO HTRF inh	core dimer inh	PHOSPHO1 inh	IMP-1 inh
COc1ccc2nc(NC(=O)CSc3nc(C)cc(=O)[nH]3)sc2c1	-1.4	-9.8	4.6	-1.3	73.6*	-2.0
Clc1ccc2nc(CSc3nnc4ccccn34)cn2c1	-1.4	-2.5	-0.4	-2.1	60.3*	-0.4
CCOC(=O)N1CCc2c(sc3c2C(=O)NC(c2ccccc2)N3)C1 (stereo unspecified)	-2.6	3.8	37.5	16.9	66.1*	4.2
CCOc1ccc(S(=O)(=O)N(C)CC(=O)NCc2ccccn2)cc1Cl	-1.8	-7.8	-1.1	4.7	23.9	-3.2
O=C(CCN1C(=O)/C(=C/c2ccccc2Cl)SC1=S)NN1CCOCC1	3.6	3.1	7.5	2.1	31.9	4.5*
CCCCN=Cc1c(C)[nH]n(-c2ccccc2)c1=S	-3.9	0.8	-6.2	-4.3	68.5*	-1.9
